PGC1a acetyl inh – modulators of PGC1a acetylation; U2OS PGC1a acetylation, AlphaScreen anti-acetyl-lysine; with virally co-expressed GCN5 acetyltransferase; 350,000 compounds, 0.17% hits; AID 651687; inhibition, % at 15.6 µM;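 active means every replicate shows inhibition of at least 40%; inconclusive means mean inhibition at least 40% but some replicate below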;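 further: 0% = neutral control wells and 100% = positive control wells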
SIRT5 block – sirtuin-5 (human) deacylase inhibition | Q9NXA8 | Purified SirT5, succinyl-peptide AMC, trypsin-coupled fluorescence | inhibition, % at 15 µM | 330,000 compounds, 1.1% hits; in the data active means inhibition above about 15%; inconclusive means no clear call, values can overlap the other calls
Target sequence (Q9NXA8 whole entry, looked up): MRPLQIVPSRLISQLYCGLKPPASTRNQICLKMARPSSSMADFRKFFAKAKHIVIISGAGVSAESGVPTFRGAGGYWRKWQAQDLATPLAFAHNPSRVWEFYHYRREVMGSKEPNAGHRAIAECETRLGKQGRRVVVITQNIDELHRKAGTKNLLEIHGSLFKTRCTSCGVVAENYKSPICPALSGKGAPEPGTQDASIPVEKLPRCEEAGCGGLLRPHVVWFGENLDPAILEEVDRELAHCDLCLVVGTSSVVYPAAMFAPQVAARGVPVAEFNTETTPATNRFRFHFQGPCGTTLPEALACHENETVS
rRNA inh HTS – inhibits bacterial ribosomal RNA function over humanized ribosomes. E. coli WT GFP vs humanized-ribosome RFP mutants, fluorescence, 24 h; stronger effect = lower value; DMSO median 0, no signal -100. GFP signal change (wild-type ribosome), % (no concentration beside the values). 350,000 compounds, 1.6% hits;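 active means significant combined selectivity score with lowered wild-type GFP, culture density cut under 30%, mutant RFP and density less affected; inactive means any of these conditions unmet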
Cneo AK release – Cryptococcus neoformans lysis via adenylate kinase release; C. neoformans lysis, adenylate kinase release luminescence, 4 h; normalised: neutral wells 0, clomiphene wells 100; lysis activity, % at 15 µM; 360,000 compounds, 0.2% hits;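 active means mean lysis activity across replicates of at least 80%, whatever share of replicates individually reach that level; inactive means mean lysis activity below 80%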
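Test system: log-phase Cryptococcus neoformans yeast cells. Input: 5 × 10^6 yeast cells/mL. Medium: fresh YPD growth medium. Doses: single dose. Incubation: static 4 h at 37 °C with compound, 1 h detection. Measured by: luminescent adenylate kinase detection reagent. Read-out: signal increase indicating cell lysis. Benchmarks: Clomiphene.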
C2C12 statin – suppressors of simvastatin-induced myotoxicity in C2C12 myotubes. ATP luminescence, 48 h; scaled: DMSO 0, geranylgeraniol control 100. rescue of ATP level, % at 7.49 µM. 330,000 compounds, 0.78% hits;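 active means mean ATP rescue above about 67%, or every replicate alone reaching that limit, limit read from the data, passing the limit was not always enough; inconclusive means no clear call, values can overlap the other calls; inactive means mean under the limit and some replicate under it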;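 further: myotubes were challenged with 10 µM simvastatin during compound exposure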
S100A4 inh HTS – S100A4-myosin IIA interaction inhibition | 360,000 compounds, 0.14% hits | P26447 | S100A4/TAMRA-MyoIIA peptide fluorescence polarization | inhibition, % at 10.7 µM | AID 652163;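 active means mean inhibition of at least 70% across replicates, with every replicate also reaching that level; inconclusive means mean inhibition reaches 70% but some replicates fall short; inactive means mean inhibition below 70%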
Target sequence (P26447 whole entry, looked up): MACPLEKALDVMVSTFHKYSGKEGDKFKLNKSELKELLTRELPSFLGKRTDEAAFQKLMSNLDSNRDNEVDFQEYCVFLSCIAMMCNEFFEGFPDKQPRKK
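Material: S100A4 monomer protein / Buffer or medium: 50 mM HEPES pH 7.2, 10 mM CaCl2, 100 mM KCl / Times: 5 min incubation before reading / Benchmarks: neutral control DMSO, positive control TFP / Reagent: labelled myosin peptide probe, 5 nM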
Active calls of the source: *; ? = inconclusive; . = no result given; ! = a repeat was not active. A selection: hits, their analogues and other compounds. The true share with any hit is near 3%.

SMILES	PGC1a acetyl inh	SIRT5 block	rRNA inh HTS	Cneo AK release	C2C12 statin	S100A4 inh HTS
O=C(c1ccccn1)N1C[C@H]2[C@@H](c3ccccc31)[C@@H](CO)N2C(=O)Cc1ccccc1	1.2	-4.5	2.9	-1.0	1.1	2.0
Nc1ccccc1N=Cc1ccc(-c2cccc(Cl)c2)o1	-12.5	-4.2	-25.9*	-0.9	-9.5	-21.3
Cc1ccc(S(=O)(=O)N2CCN(Cc3cccc(F)c3)CC2)cc1	9.1	-9.5	-27.7*	-5.1	20.3	-10.3
O=C(C[C@@H]1C[C@H]2c3cc(NC(=O)NC4CCCC4)ccc3O[C@H]2[C@H](CO)O1)NC1CCCC1	-0.3	-1.6	-4.0	0.2	4.1	9.6
Cc1ccc(S(=O)(=O)N2CCN(Cc3ccccc3)CC2)cc1	.	-1.4	-0.5	-0.9	4.0	-2.0
C[C@H](CO)N1C[C@H](C)[C@@H](CN(C)Cc2ccc(C(=O)Nc3ccccc3N)cc2)Oc2c(NC(=O)Nc3ccccc3)cccc2C1=O	-5.8	-0.2	2.9	0.9	35.1	-40.2
Cc1cnc(C(=O)OCC(=O)C23CC4CC(CC(C4)C2)C3)cn1	.	17.1*	1.7	4.3	-3.1	-5.0
NC(Cc1ccc2nsnc2c1)C(=O)O (centres undefined)	-16.5	-4.4	13.8	-0.9	12.4	-0.5
COc1ccc(C(=O)NC(=S)NNC(=O)c2ccccc2O)cc1	.	-2.2	8.5	4.5	-14.9	-0.2
C[C@H]1CN([C@@H](C)CO)C(=O)c2cccc(NC(=O)C3CC3)c2O[C@H]1CN(C)C(=O)Nc1ccc(C(F)(F)F)cc1	2.6	2.5	-4.8	42.6	-60.9	-10.9
Cc1ccc(/C=C2\CCC(C3CCCC3)C2=O)cc1 (centres undefined)	.	.	.	-4.5	.	.
CCCOC(=O)C[N+](C)(C)CCOC1CC2CCC1(C)C2(C)C (centres undefined)	.	-3.2	-47.3*	.	.	2.1
Nc1nc(NCc2c(F)cccc2Cl)nn1-c1ccccc1	8.6	.	.	5.2	101.5*	.
CN(c1ccccc1)c1nc(N)c([N+](=O)[O-])c(N2CCCCC2)n1	.	1.7	-25.4	.	.	0.5
COCCNC(=O)C[C@@H]1CC[C@@H]2[C@H](COC[C@H](O)CN2S(=O)(=O)c2ccccc2F)O1	4.3	1.8	3.5	0.9	-0.6	-0.6
COc1ccc(CN(C)C[C@@H]2OCCCC[C@@H](C)Oc3ccc(NC(=O)c4ccccc4)cc3C(=O)N([C@H](C)CO)C[C@@H]2C)cc1	2.0	5.3	0.7	85.8*	.	3.2
CC(C)NC(=O)Nc1ccc2c(c1)C(=O)N([C@@H](C)CO)C[C@H](C)[C@@H](CN(C)C(=O)C1CCCCC1)OCCCC[C@H](C)O2	-2.5	.	-2.0	.	28.8	.
CC1CCC/C(=C\Nc2ccc(C(=O)O)c(O)c2)C1=O (centres undefined)	14.8	29.4*	9.9	.	.	1.0
COc1ccc(S(=O)(=O)N2C[C@@H](O)COC[C@@H]3O[C@@H](CC(=O)NCCCN4CCOCC4)CC[C@H]32)cc1	-0.8	-6.1	-0.1	2.5	-8.5	-8.8
Cc1ccc(Nc2ncnc3c2cnn3C)cc1	-6.0	0.4	1.3	-0.5	-3.5	-0.4
Cc1nc(N)c(CC(Br)CBr)c(Cl)n1 (centres undefined)	18.8	1.5	-38.4*	.	-3.3	-1.0
C[C@@H]1CN([C@@H](C)CO)C(=O)c2cc(NC(=O)CCCN(C)C)ccc2O[C@@H](C)CCCCO[C@@H]1CN(C)C	3.0	.	4.1	.	3.4	.
Cc1nn(-c2ccccc2)c(N)c1Sc1ccccc1[N+](=O)[O-]	.	2.1	-37.0*	.	.	1.6
Cc1cnc(C(=O)OCC(=O)NC23CC4CC(CC(C4)C2)C3)cn1	0.9	1.5	.	-4.1	14.7	1.5
C[C@H]1CN([C@@H](C)CO)C(=O)Cc2cc(NC(=O)Nc3cccc4ccccc34)ccc2O[C@H]1CN(C)S(=O)(=O)c1cccs1	-5.2	.	2.0	100.9*	24.2	.
SMILES	PGC1a acetyl inh	SIRT5 block	rRNA inh HTS	Cneo AK release	C2C12 statin	S100A4 inh HTS
CCCN(CCC)CCN1CCN(C(=O)[C@H](CCc2ccccc2)NC(=O)[C@H]2O[C@@H](n3cnc4c(N)ncnc43)[C@H](O)[C@@H]2O)CC1	.	29.4*	8.6	.	.	-16.3
Cc1ccc(C)c(N(CC(=O)NC2CCCC2)C(=O)c2oc(C(C)(C)C)cc2C)c1	-2.3	13.7	-16.5*	0.6	-25.7	-3.4
O=C(Nc1ccc(OCc2ccccc2)cc1)Nc1ccccc1C(=O)NCCCN1CCOCC1	1.3	-4.1	-21.9*	.	-12.4	-11.7
O=C(NCC[C@H]1CC[C@H](NS(=O)(=O)c2ccc(F)cc2)[C@@H](CO)O1)c1ccccc1F	2.1	0.3	-1.6	.	.	3.9
O=C(Nc1ccccc1-c1ccccc1)c1ccccc1Br	.	-4.4	-14.6	0.0	23.3	1.1
C[C@H](CO)N1C[C@H](C)[C@H](CN(C)C(=O)NC2CCCCC2)Oc2c(NC(=O)CCCCCC(=O)Nc3ccccc3N)cccc2C1=O	.	.	1.4	.	.	.
COc1ccc2c3c([nH]c2c1)[C@@H](CO)N(C(=O)NC(C)C)CC31CN(C(=O)NC2CCCC2)C1	.	.	3.0	.	.	.
O=S1(=O)N[C@@H](Cc2ccccc2)COc2cccc(N3CCCC3)c21	.	23.2*	-1.5	.	.	-1.6
CN(C)C(CNC(=O)CCNC(=O)c1ccc(Cl)cc1)c1ccco1 (centres undefined)	15.9	23.6*	10.1	-0.4	1.2	2.5
C[C@H]1CN([C@@H](C)CO)C(=O)c2cc(Br)cnc2O[C@@H]1CN(C)C(=O)C1CCCCC1	0.8	3.7	-1.3	-1.1	9.3	-6.8
N#C/C(=C1\CCCN1)c1ccc2ccccc2n1	-18.1	.	.	0.6	76.8*	.
Cc1ccc(S(=O)(=O)N2[C@@H](c3ccccc3)C(C(=O)O)=CC[C@H]2c2cccs2)cc1	.	-0.9	-35.8	0.3	6.9	0.9
COc1ccccc1S(=O)(=O)N(C)C[C@H]1Oc2cc(Br)ccc2S(=O)(=O)N([C@H](C)CO)C[C@H]1C	-8.0	0.9	-34.0*!	4.6	0.6	-3.9
Nc1nn(-c2ccccc2)nc1C(=O)OCc1ccccc1	72.5*	-5.4	-7.2	-1.8	1.8	-1.5
COc1ccc(/C=C/CN2CCCC(CO)(Cc3cccc(Cl)c3)C2)cc1 (centres undefined)	-12.8	-1.1	-47.2*	3.8	11.4	-30.3
COc1ccccc1S(=O)(=O)N[C@@H]1CC[C@H](CCNC(=O)C2CCOCC2)O[C@@H]1CO	2.5	10.0	1.8	51.5	16.1	2.6
CC(=O)N1[C@@H](CO)[C@@H]2c3ccccc3N(C(=O)c3ccccc3)C[C@@H]21	5.3	0.2	6.1	-0.9	2.9	-9.6
COc1ccc(CC(=O)OCC(=O)c2c(N)n(C)c(=O)n(C)c2=O)cc1OC	-2.6	-1.2	3.4	-2.2	-2.7	-1.6

Compound activity (PubChem BioAssay)
